ChEMBL document CHEMBL3244180, “Synthesis of branched-chain apiosylpyrimidines and their inhibition of lymphocyte proliferation” (1978)
Active and inactive are the calls of the source. No cut-off for these calls is given here.

Assays:
Human alphaherpesvirus 2 = assay: Antiviral activity against HSV2 infected in BHK cells assessed as reduction of viral plaque at 4 uM after 24 hrs; format: functional; parameters: scale not given: the % may be the effect or the level left
How it was run: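 BHK confluent monolayers in 24-well trays; supernatant removed and 50 μL virus dilution added per well; 2 h at 37 °C, 5% CO2, 100% humidity with intermittent agitation. Eagle's medium containing tryptose phosphate broth and calf serum then added; viral plaques counted after 24 h.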

[1] = Immunosuppressive activity against PHA-stimulated proliferation in rat T-lymphocytes assessed as cell viability at 100 uM after 6 days by [3H]thymidine incorporation method relative to control; format: functional; conditions: read-out: Activity
How it was run: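 Rat lymphocytes incubated 6 days at 37 °C with 100 μM compound; result expressed as percentage of viable lymphocytes.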

[2] = Immunosuppressive activity against PHA-stimulated proliferation in rat T-lymphocytes assessed as cell viability at 1 uM […] by [3H]thymidine incorporation method relative to control; format: functional; conditions: read-out: Activity
T-cell = assay: Immunosuppressive activity against PHA-stimulated proliferation in rat T-lymphocytes assessed as cell viability at 0.01 to 0.1 uM […] by [3H]thymidine incorporation method relative to control; format: functional, cell-based
Serratia marcescens = assay: Antibacterial activity against Serratia marcescens at 1 mg/ml; format: functional, organism-based
How it was run: (§1)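 Organisms grown on agar plates at 37 °C. Compound dissolved at 1 mg/mL in methanol, applied to a 2-cm disk, and the disk placed on agar streaked with the organism.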

Candida albicans = assay: Antifungal activity against Candida albicans at 1 mg/ml; format: functional, organism-based; how it was run: as §1
Bacillus subtilis = assay: Antibacterial activity against Bacillus subtilis at 1 mg/ml; format: functional, organism-based; how it was run: as §1
Escherichia coli = assay: Antibacterial activity against Escherichia coli at 1 mg/ml; format: functional, organism-based; how it was run: as §1
Staphylococcus aureus = assay: Antibacterial activity against Staphylococcus aureus at 1 mg/ml; format: functional, organism-based; how it was run: as §1
Ralstonia solanacearum = assay: Antibacterial activity against Pseudomonas solanacearum at 1 mg/ml; format: functional, organism-based
How it was run: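 Agar disk diffusion: test compound at 1 mg/mL in methanol, applied to a 2-cm disk laid on agar plates streaked with the organism.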

Neurospora crassa = assay: Antifungal activity against Neurospora crassa at 1 mg/ml; format: functional, organism-based; how it was run: as §1
Pseudomonas aeruginosa = assay: Antibacterial activity against Pseudomonas aeruginosa at 1 mg/ml; format: functional, organism-based; how it was run: as §1
[3] = test system: Saccharomyces pastorianus; assay: Antifungal activity against Saccharomyces pastorianus at 1 mg/ml; format: functional, organism-based; how it was run: as §1
[4] = test system: Salmonella enterica subsp. enterica serovar Gallinarum; assay: Antibacterial activity against Salmonella gallinarum at 1 mg/ml; format: functional, organism-based; how it was run: as §1
Micrococcus luteus = assay: Antibacterial activity against Sarcina lutea at 1 mg/ml; format: functional, organism-based; how it was run: as §1
Proteus vulgaris = assay: Antibacterial activity against Proteus vulgaris at 1 mg/ml; format: functional, organism-based; how it was run: as §1
[5] = Growth inhibition of human MGL8 cells at 500 uM after 48 hrs relative to control; format: functional; conditions: MGL8, 48 h, read-out: GI
How it was run: (§2)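 MGL-8 lymphoblasts seeded at 22 × 10⁴ cells/mL in stationary suspension in RPMI 1640 with 10% fetal calf serum, penicillin and streptomycin; 48 h at 37 °C; cells counted by Coulter counter; growth expressed as % of untreated control; significance tested (p < 0.01).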

[6] = Growth inhibition of human MGL8 cells at 50 uM after 48 hrs relative to control; format: functional; conditions: MGL8, 48 h, read-out: GI; how it was run: as §2
MGL8 = assay: Growth inhibition of human MGL8 cells at 5 uM after 48 hrs; format: functional, cell-based; how it was run: as §2

SMILES	Activity (Human alphaherpesvirus 2)	viability at 100 µM [1] [%]	thymidine incorporation of control at 1 µM [2] [%]	Activity (T-cell)	Activity (Serratia marcescens)	Activity (Candida albicans)	Activity (Bacillus subtilis)	Activity (Escherichia coli)	Activity (Staphylococcus aureus)	Activity (Ralstonia solanacearum)	Activity (Neurospora crassa)	Activity (Pseudomonas aeruginosa)	Activity [3]	Activity [4]	Activity (Micrococcus luteus)	Activity (Proteus vulgaris)	inhibition of growth at 500 µM [5] [%]	inhibition of growth at 50 µM [6] [%]	growth inhibition (GI) (MGL8)
Nc1ncnc2c1ncn2[C@@H]1OC[C@@](O)(CO)[C@H]1O	42%	85	14																
Nc1ccn([C@@H]2O[C@H](CO)[C@@H](O)[C@@H]2O)c(=O)n1 [CYTARABINE]		76	18	inactive															
CC(=O)O[C@H]1[C@H](n2cc(I)c(=O)[nH]c2=O)OC[C@@]12COC(=O)O2					inactive	inactive	inactive	inactive	inactive	inactive	inactive	inactive	inactive	inactive	inactive	inactive			
Nc1ncnc2c1ncn2[C@@H]1OC[C@](O)(CO)[C@H]1O		91	159	inactive															
O=c1[nH]c(=O)n([C@@H]2O[C@H](CO)[C@@H](O)[C@H]2O)cc1Br																	11	40	inactive
O=c1ccn([C@@H]2OC[C@@](O)(CO)[C@H]2O)c(=O)[nH]1	inactive	90	16	inactive	inactive	inactive	inactive	inactive	inactive	inactive	inactive	inactive	inactive	inactive	inactive	inactive	72	100	inactive
O=c1[nH]c(=O)n([C@@H]2O[C@H](CO)[C@@H](O)[C@H]2O)cc1I																	9	32	inactive
Nc1ncnc2c1ncn2[C@@H]1O[C@H](CO)[C@@H](O)[C@@H]1O [VIDARABINE]		94	71																
CC(=O)O[C@H]1[C@H](n2cc(Br)c(=O)[nH]c2=O)OC[C@@]12COC(=O)O2					inactive	inactive	inactive	inactive	inactive	inactive	inactive	inactive	inactive	inactive	inactive	inactive			
NC(=O)c1ncn([C@@H]2O[C@H](CO)[C@@H](O)[C@H]2O)n1 [RIBAVIRIN]			127																
O=c1[nH]c(=O)n([C@@H]2OC[C@@](O)(CO)[C@H]2O)cc1Br	inactive																13	52	inactive
Cc1cn([C@@H]2OC[C@@](O)(CO)[C@H]2O)c(=O)[nH]c1=O	inactive	89	56	inactive	inactive	inactive	inactive	inactive	inactive	inactive	inactive	inactive	inactive	inactive	inactive	inactive	83	95	inactive
O=c1[nH]c(=O)n([C@@H]2OC[C@@](O)(CO)[C@H]2O)cc1I	inactive																6	24	inactive
